ChEMBL document CHEMBL1146206, “Synthesis, cytotoxicity, and antiviral activities of new neolignans related to honokiol and magnolol” (Bioorg Med Chem Lett, 2007)
Calls of active or inactive are those of the source. No cut-off for these calls is given here.

Legend:
[1] = Cytotoxicity against human PBM cells; assay type: cell-based; settings: PBMC
[2] = system: Vero; assay: Cytotoxicity against Vero cells; assay type: cell-based; settings: Chlorocebus sabaeus
[3] = system: SVR; assay: Antiproliferative activity against mouse SVR cells at 10 ug/mL after 72 hrs; assay type: functional
Procedure, shortened: (§1)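 Immortalized endothelial SVR cells were seeded at 10^4 per well in 24-well dishes. The next day, the medium was replaced with fresh medium containing compound or controls. Cells were incubated for 72 h at 37 °C. Cell number was counted in triplicate with a Coulter counter, and results were expressed as percent inhibition of proliferation.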

[4] = system: SVR; assay: Inhibition of tumor growth in SVR cells bearing mouse up to 100 mg/kg, ip after 30 days; assay type: functional, organism-based; parameters: dose 100 mg/kg
Procedure, shortened: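 Nude male mice, 6 weeks old, were inoculated in the flank with SVR cells. Once tumors were visible, about 1 week after inoculation, mice received 3 mg/day intraperitoneally or vehicle control. Treatment ran up to 100 mg/kg for 30 days. Tumor growth and toxicity were compared against vehicle-treated mice.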

[5] = system: Human immunodeficiency virus 1; assay: Antiviral activity against HIV1 in human PBM cells; assay type: functional, organism-based; settings: Human immunodeficiency virus 1, PBMC
[6] = system: CCRF-CEM; assay: Cytotoxicity against human CEM cells; assay type: cell-based
[7] = system: SVR; assay: Antiproliferative activity against mouse SVR cells at 15 ug/mL after 72 hrs; assay type: functional; procedure, shortened: as §1

Structure (SMILES) | IC50 [1] [µM] | IC50 [2] [µM] | inhibition at 10 µg/mL [3] [%] | Activity [4] | EC50 [5] [µM] | EC90 [5] [µM] | IC50 [6] [µM] | inhibition at 15 µg/mL [7] [%]
C=CCc1cc(/C(CC)=C(\CC)c2ccc(O)c(CC=C)c2)ccc1O | > 100 | 3.7 | 68 | inactive | 9.5 | 30.9 | 3.4 | 89
C=CCc1cc(C(c2ccc(O)c(CC=C)c2)c2ccccn2)ccc1O | 16.8 | 14.8 | 25 | – | 35 | 67.2 | 16.5 | 46
C=CCc1cc(C(C)(C)c2ccc(O)c(CC=C)c2)ccc1O | > 100 | 13 | 33 | – | 4.1 | 47.3 | 5.8 | 57
C=CCc1cc(C2(c3ccc(O)c(CC=C)c3)CCCCC2)ccc1O | 55.4 | 12.5 | 63 | – | 36.5 | 67.2 | 11 | 79
C=CCc1cc(-c2ccc(O)c(CC=C)c2)ccc1O | > 100 | 83.2 | 45 | – | 19.4 | – | 23 | 56
C=CCc1cc(-c2ncc(O)cn2)ccc1O | 31.9 | > 100 | 4.4 | – | > 100 | > 100 | > 100 | 10
C=CCc1ccc(O)c(-c2cc(CC=C)ccc2O)c1 [MAGNOLOL] | 38.6 | 50.6 | 60 | – | 69.3 | > 100 | 99.5 | 77
C=CCc1ccc(O)c(-c2ccc(O)c(CC=C)c2)c1 [HONOKIOL] | 16.1 | 22.5 | 60 | – | 3.3 | – | 10.9 | 85
C=CCc1cc(Cc2ccc(O)c(CC=C)c2)ccc1O | 33.7 | 1.9 | 75 | – | 13.6 | 35.1 | 15.1 | 74
C=CCc1cc(-c2cccc(CC=C)c2O)ccc1O | 36.7 | 11.4 | 74 | – | 23.4 | 81 | 17.9 | 81
C=CCc1cccc(-c2cccc(CC=C)c2O)c1O | 45.9 | 19.8 | 41 | – | 34.8 | 63 | 10.4 | 57
C=CCc1cc(C(=C(Cl)Cl)c2ccc(O)c(CC=C)c2)ccc1O | 43.6 | 12.1 | 54 | – | 14.3 | 48.8 | 17.1 | 76
